Several values for one entry are separate records, joined by “and”; a condition that tells them apart may be missing. Equal values may be shown once.
Tested on: Fibroblast
Assay: Multiplex assay against human fibroblast
Assay type: toxicity, cell-based
Outline: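 On a CQ1 microscope at 37°C and 5% CO2, live cells were imaged after compound addition. They had been stained at seeding with Hoechst33342, BioTracker Green Microtubule Cytoskeleton Dye, MitoTracker Red and Annexin V Alexa Fluor 680. CellPathfinder machine-learning gating assigned cells to Hoechst high-intensity objects or normal cells, normal cells to healthy, pyknosed or fragmented nuclei, and pyknosed cells to mitotic or apoptotic. Tubulin, mitochondrial-mass and membrane-permeability phenotypes are per cents of healthy-nucleus cells.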

[1] = 12 h, 1 µM, compound concentration 1 uM
[2] = 12 h, 10 µM, compound concentration 10 uM
[3] = 24 h, 1 µM, compound concentration 1 uM
[4] = 24 h, 10 µM, compound concentration 10 uM
[5] = 48 h, 1 µM, compound concentration 1 uM
[6] = 48 h, 10 µM, compound concentration 10 uM

SMILES: CCn1cnc2c(-c3ccc(F)c(-c4ccc(S(=O)(=O)CC)cc4OC)c3)cnnc21 [DARIGABAT]
- Population Apoptotic (%) [1]: 6.38% and 17.39%
- Population Fragmented Nuclei (%) [1]: 14.08% and 9%
- Population Healthy Nuclei (%) [1]: 52.82% and 80.09%
- Population Hoechst High Intensity Objects (%) [1]: 0%
- Population Membrane Permeable-Phenotype (%) [1]: 4% and 1.78%
- Population Mitochondria Different-Phenotype (%) [1]: 14.67% and 11.24%
- Population Mitotic Cells (%) [1]: 93.62% and 82.61%
- Population Normal (%) [1]: 100%
- Population Tubulin-Different-Phenotype (%) [1]: 21.33% and 23.08%
- Total Cell Count [1]: 142 and 211
- Population Apoptotic (%) [2]: 12.5% and 19.64%
- Population Healthy Nuclei (%) [2]: 48.7% and 72.25%
- Population Hoechst High Intensity Objects (%) [2]: 0%
- Population Membrane Permeable-Phenotype (%) [2]: 13.33% and 8.61%
- Population Mitochondria Different-Phenotype (%) [2]: 14.67% and 16.56%
- Population Mitotic Cells (%) [2]: 87.5% and 80.36%
- Population Normal (%) [2]: 100%
- Population Tubulin-Different-Phenotype (%) [2]: 54.67% and 72.85%
- Total Cell Count [2]: 154 and 209
- Population Apoptotic (%) [3]: 11.11% and 23.08%
- Population Fragmented Nuclei (%) [3]: 13.37% and 6.44%
- Population Healthy Nuclei (%) [3]: 60.47% and 87.13%
- Population Hoechst High Intensity Objects (%) [3]: 0%
- Population Membrane Permeable-Phenotype (%) [3]: 0.96% and 3.41%
- Population Mitochondria Different-Phenotype (%) [3]: 9.62% and 6.82%
- Population Mitotic Cells (%) [3]: 88.89% and 76.92%
- Population Normal (%) [3]: 100%
- Population Tubulin-Different-Phenotype (%) [3]: 19.23% and 19.89%
- Total Cell Count [3]: 172 and 202
- Population Apoptotic (%) [4]: 23.08% and 22.22%
- Population Healthy Nuclei (%) [4]: 57.56% and 78.38%
- Population Hoechst High Intensity Objects (%) [4]: 0%
- Population Membrane Permeable-Phenotype (%) [4]: 11.11% and 3.45%
- Population Mitochondria Different-Phenotype (%) [4]: 14.14% and 19.54%
- Population Mitotic Cells (%) [4]: 76.92% and 77.78%
- Population Normal (%) [4]: 100%
- Population Tubulin-Different-Phenotype (%) [4]: 52.53% and 70.69%
- Total Cell Count [4]: 172 and 222
- Population Apoptotic (%) [5]: 28.57% and 56.25%
- Population Fragmented Nuclei (%) [5]: 13.07% and 8%
- Population Healthy Nuclei (%) [5]: 82.95% and 84%
- Population Hoechst High Intensity Objects (%) [5]: 0%
- Population Membrane Permeable-Phenotype (%) [5]: 1.37% and 1.79%
- Population Mitochondria Different-Phenotype (%) [5]: 19.18% and 6.55%
- Population Mitotic Cells (%) [5]: 71.43% and 43.75%
- Population Normal (%) [5]: 100%
- Total Cell Count [5]: 176 and 200
- Population Apoptotic (%) [6]: 34.62% and 60%
- Population Healthy Nuclei (%) [6]: 68.28% and 85.52%
- Population Hoechst High Intensity Objects (%) [6]: 0%
- Population Membrane Permeable-Phenotype (%) [6]: 4.72% and 11.64%
- Population Mitochondria Different-Phenotype (%) [6]: 15.75% and 8.99%
- Population Mitotic Cells (%) [6]: 65.38% and 40%
- Population Normal (%) [6]: 100%
- Population Tubulin-Different-Phenotype (%) [6]: 34.65% and 64.55%
- Total Cell Count [6]: 186 and 221

SMILES: O=C(NCCO)c1cccc(-c2cc(Nc3ccc(OC(F)(F)F)cc3)ncn2)c1
- Population Apoptotic (%) [1]: 46% and 38%
- Population Fragmented Nuclei (%) [1]: 16% and 29%
- Population Healthy Nuclei (%) [1]: 60% and 46%
- Population Hoechst High Intensity Objects (%) [1]: 3% and 4%
- Population Membrane Permeable-Phenotype (%) [1]: 1% and 10%
- Population Mitochondria Different-Phenotype (%) [1]: 6% and 8%
- Population Mitotic Cells (%) [1]: 53% and 61%
- Population Normal (%) [1]: 96% and 95%
- Population Pyknosed Nuclei (%) [1]: 24% and 23%
- Population Tubulin-Different-Phenotype (%) [1]: 33% and 46%
- Total Cell Count [1]: 130 and 149
- Population Apoptotic (%) [2]: 37% and 40%
- Population Fragmented Nuclei (%) [2]: 17% and 22%
- Population Healthy Nuclei (%) [2]: 59% and 36%
- Population Hoechst High Intensity Objects (%) [2]: 5% and 10%
- Population Membrane Permeable-Phenotype (%) [2]: 0% and 11%
- Population Mitochondria Different-Phenotype (%) [2]: 13% and 11%
- Population Mitotic Cells (%) [2]: 62% and 59%
- Population Normal (%) [2]: 94% and 89%
- Population Pyknosed Nuclei (%) [2]: 22% and 40%
- Population Tubulin-Different-Phenotype (%) [2]: 54% and 79%
- Total Cell Count [2]: 185 and 192
- Population Apoptotic (%) [3]: 56% and 52%
- Population Fragmented Nuclei (%) [3]: 16% and 24%
- Population Healthy Nuclei (%) [3]: 60% and 50%
- Population Hoechst High Intensity Objects (%) [3]: 1% and 2%
- Population Membrane Permeable-Phenotype (%) [3]: 2% and 5%
- Population Mitochondria Different-Phenotype (%) [3]: 4% and 5%
- Population Mitotic Cells (%) [3]: 43% and 47%
- Population Normal (%) [3]: 98% and 97%
- Population Pyknosed Nuclei (%) [3]: 22% and 25%
- Population Tubulin-Different-Phenotype (%) [3]: 33% and 42%
- Total Cell Count [3]: 135 and 139
- Population Apoptotic (%) [4]: 50% and 41%
- Population Fragmented Nuclei (%) [4]: 14% and 30%
- Population Healthy Nuclei (%) [4]: 61% and 36%
- Population Hoechst High Intensity Objects (%) [4]: 11% and 7%
- Population Membrane Permeable-Phenotype (%) [4]: 1% and 10%
- Population Mitochondria Different-Phenotype (%) [4]: 21% and 25%
- Population Mitotic Cells (%) [4]: 50% and 58%
- Population Normal (%) [4]: 88% and 92%
- Population Pyknosed Nuclei (%) [4]: 24% and 32%
- Population Tubulin-Different-Phenotype (%) [4]: 53% and 84%
- Total Cell Count [4]: 175 and 187
- Population Apoptotic (%) [5]: 82% and 45%
- Population Fragmented Nuclei (%) [5]: 21% and 31%
- Population Healthy Nuclei (%) [5]: 65% and 53%
- Population Hoechst High Intensity Objects (%) [5]: 1%
- Population Membrane Permeable-Phenotype (%) [5]: 3% and 6%
- Population Mitochondria Different-Phenotype (%) [5]: 1% and 4%
- Population Normal (%) [5]: 98%
- Population Pyknosed Nuclei (%) [5]: 13% and 14%
- Population Tubulin-Different-Phenotype (%) [5]: 28% and 38%
- Total Cell Count [5]: 130 and 156
- Population Apoptotic (%) [6]: 70% and 76%
- Population Fragmented Nuclei (%) [6]: 35% and 40%
- Population Healthy Nuclei (%) [6]: 51% and 47%
- Population Hoechst High Intensity Objects (%) [6]: 13% and 6%
- Population Membrane Permeable-Phenotype (%) [6]: 0% and 13%
- Population Mitochondria Different-Phenotype (%) [6]: 26% and 19%
- Population Mitotic Cells (%) [6]: 30% and 23%
- Population Normal (%) [6]: 86% and 93%
- Population Pyknosed Nuclei (%) [6]: 13% and 11%
- Population Tubulin-Different-Phenotype (%) [6]: 64% and 86%
- Total Cell Count [6]: 170 and 198

Source: ChEMBL document CHEMBL5724801, “EUbOPEN Chemogenomics Library - Multiplex” (2024)
